High-throughput results (PubChem)
CCR6 antagonist: CCR6 receptor antagonists, primary screen, cell-based, CHO-K1, luminescence, beta-arrestin, uHTS; inhibition, % at 20 µM; hit rate 0.49% among 340,000; CHO-K1 CCR6 PathHunter beta-arrestin, CCL20-stimulated; AID 493098, 2011;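 active = compounds whose inhibition of the agonist-driven luminescence signal at 20 µM reaches about 50%, limit read from the data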;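 also: cells stimulated with CCL20 at 14 nM final; plate controls were DMSO with CCL20 for no effect and DMSO without agonist for full effect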
APJ antag: antagonists of human apelin receptor APJ, primary screen, CHO-K1 cells, beta-arrestin complementation, luminescence; P35414; inhibition, % at 20 µM; hit rate 0.32% among 330,000; AID 2521, 2010;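 active = inhibition above about 40% at 20 µM, limit read from the data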;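 also: cells challenged with 10 nM apelin-13 agonist together with compound; plate controls were apelin-13 plus DMSO wells for no effect and DMSO wells lacking apelin-13 for full effect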
APJ agonist: agonists of human apelin receptor APJ, primary screen, CHO-K1 cells, PathHunter beta-arrestin, luminescence | P35414 | 0% DMSO wells, 100% apelin | activation, % at 20 µM | hit rate 0.11% among 330,000 | AID 2520, 2010;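 active = activation more than six SD over the plate average, tested at 20 µM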;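 also: 0% = DMSO alone and 100% = apelin-13 at 10 nM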
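Test system: CHO-K1 APJ beta-arrestin complementation cell line | Compound: Single test compound dose, 20 µM final, 1% DMSO | Incubation: Compound 90 min 25 °C, reagent 1 h | Measured by: beta-gal luminescence | Read-out basis: APJ–arrestin association signal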
EBI2 block: EBI2 receptor antagonists, beta-arrestin recruitment, primary screen, cell-based, luminescence, 7a,25-OHC stimulation, uHTS; G-protein coupled receptor 183 (Homo sapiens), P32249; 7a,25-OHC stimulated; inhibition, % at 5 µM; hit rate 0.81% among 360,000; AID 651636, 2012; in the data active = inhibition above about 38%;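 also: enzyme fragment complementation signal reports receptor beta-arrestin coupling in cells; 0% = agonist plus DMSO wells and 100% = wells without agonist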
Target sequence (P32249 whole entry, looked up, the tested form may be a part): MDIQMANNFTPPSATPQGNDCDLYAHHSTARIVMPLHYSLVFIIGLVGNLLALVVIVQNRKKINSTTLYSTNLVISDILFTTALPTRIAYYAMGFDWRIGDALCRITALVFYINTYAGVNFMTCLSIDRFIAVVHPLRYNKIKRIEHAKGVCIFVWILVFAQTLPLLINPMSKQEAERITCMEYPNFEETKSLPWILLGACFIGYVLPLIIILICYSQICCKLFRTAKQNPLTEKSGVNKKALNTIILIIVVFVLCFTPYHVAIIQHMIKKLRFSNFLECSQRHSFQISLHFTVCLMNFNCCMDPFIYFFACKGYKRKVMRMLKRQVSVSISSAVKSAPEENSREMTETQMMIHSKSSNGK
CXCR6 block: CXCR6 receptor inhibitors, primary screen, cell-based, beta-arrestin, luminescence, CHO-K1 PathHunter, 1536-well; C-X-C chemokine receptor type 6 (Homo sapiens), O00574; inhibition, % at 20 µM; hit rate 0.36% among 360,000; AID 602244, 2012; in the data active = inhibition above about 34%, passing the limit was not always enough;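 also: antagonist mode with CXCL16 agonist at 10 nM final; 0% = 10 nM CXCL16 with DMSO and 100% = unstimulated wells without agonist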
APJ antag confirm: APJ antagonists blocking beta-arrestin recruitment, confirmation, cell-based, luminescence, single concentration, uHTS hits; shares compounds with APJ antag; antagonist mode; inhibition, % at 20 µM; hit rate 66% among 950; AID 2766, 2010; in the data active = inhibition above about 50%
* hit, by the source's call. Hits are enriched below; roughly 1.5% of the tested compounds scored in any of these assays.

Screening CCOc1ccc(NC(=O)CN(C)C(=O)c2cc3c(s2)CCCCC3)cc1OCC returned CCR6 antagonist 8, APJ antag 19, APJ agonist 1, EBI2 block 4 and CXCR6 block 4.
Screening CCOC(=O)[C@]12CCC=C1N(Cc1ccc(Cl)cc1Cl)C(=O)[C@H](CC(=O)NCC1CCCCC1)C2 returned EBI2 block 10 and CXCR6 block 9.
`CN(C)c1ccc(N=Nc2nc3ccccc3n2C)cc1` gave CCR6 antagonist 75*, APJ antag 48*, APJ agonist -10, EBI2 block 28, CXCR6 block 54* and APJ antag confirm 108*.
For O=C(CCl)c1ccc2[nH]c(=O)oc2c1 the results were CCR6 antagonist 7, APJ antag 83*, APJ agonist -14, EBI2 block 2, CXCR6 block 8 and APJ antag confirm 20.
For COc1ccc(C)cc1NS(=O)(=O)c1ccc(NC(=O)CN(c2cc([N+](=O)[O-])ccc2C)S(C)(=O)=O)cc1 the results were CCR6 antagonist 11, APJ antag -17, APJ agonist 4, EBI2 block 15 and CXCR6 block 3.
`COc1ccccc1NC(=S)N1CCCCCC1` gave CCR6 antagonist 6, APJ antag 10, APJ agonist 0, EBI2 block -3 and CXCR6 block 4.
`Cn1cc(-c2ccccc2C(N)=O)c(=O)c2cc(Cl)ccc21` gave CCR6 antagonist 1, APJ antag 6, APJ agonist -1, EBI2 block 0 and CXCR6 block 0.
For CCn1nc(C)cc1-c1nnc(Sc2ncc([N+](=O)[O-])s2)n1C the results were CCR6 antagonist 97*, APJ antag 57*, APJ agonist 3, EBI2 block 25, CXCR6 block 84* and APJ antag confirm 65*.
CN(C)/C=C1/C(=O)N(c2ccc([N+](=O)[O-])cc2)N=C1c1ccccc1 was read as APJ antag 6 and APJ agonist -1.
Screening C=CCNC(=O)/C(C#N)=C\c1cc(Cl)c(O)c(OCC)c1 returned CCR6 antagonist 20, EBI2 block -14 and CXCR6 block 12.
Screening CCCCN(C)CCNC(=O)CN1C(=O)CSc2ccc(S(=O)(=O)N3CCCCC3)cc21 returned CCR6 antagonist 15, APJ antag 49*, APJ agonist -5, EBI2 block -11, CXCR6 block -7 and APJ antag confirm -27.
Screening CCOC(=O)C1=CN(c2cccc(F)c2)C=C(C(=O)OCC)C1c1cc(OC)c(O)c([N+](=O)[O-])c1 returned CCR6 antagonist 49, APJ antag 44*, APJ agonist -4, EBI2 block 7, CXCR6 block 27 and APJ antag confirm 23.
CCCCCCCN1CCN=C1Nc1ccccc1 was read as CCR6 antagonist 12, APJ antag 14, APJ agonist 0, EBI2 block -10 and CXCR6 block -3.
`CCCCNC(=O)C1(C)CCCCN1C(=O)c1ccc2c(c1)C(C)(C)CCC2(C)C` (stereo unspecified) gave EBI2 block 12 and CXCR6 block 9.
CSc1ccc(S(=O)(=O)N2CCC(C(=O)N3CCc4ccccc4C3)CC2)cc1 was read as CCR6 antagonist 5, APJ antag 25, APJ agonist -3, EBI2 block 41 and CXCR6 block -3.
`COc1cc(N=Nc2ccccc2C(=O)O)ccc1O` gave CCR6 antagonist 23, APJ antag 9, APJ agonist -5, EBI2 block -11 and CXCR6 block 17.
`Cc1noc(C)c1C(=O)NNc1ccc(C(C)C)cc1` gave CCR6 antagonist 27, APJ antag 47*, APJ agonist -20, EBI2 block 4, CXCR6 block -3 and APJ antag confirm 102*.
Screening CC(C)(C)c1ccccc1NC(=O)CN1C(=O)NC2(CCCCCC2)C1=O returned CCR6 antagonist -12, APJ antag 1, APJ agonist -4, EBI2 block 2 and CXCR6 block -2.
For COc1ccc(N2CC(C(=O)Nc3ccccc3C(=O)NC3CC3)CC2=O)cc1 (stereo unspecified) the results were CCR6 antagonist 2, APJ antag 41*, APJ agonist 1, EBI2 block -11, CXCR6 block -14 and APJ antag confirm 7.
Screening COc1ccc(CCNC(=O)Cc2ccccc2)cc1OC returned CCR6 antagonist 17, APJ antag 111*, APJ agonist -2, EBI2 block 1, CXCR6 block 3 and APJ antag confirm 27.
For O=C1C=C(c2ccc3c(c2)OCO3)C[C@@H](c2ccc(F)cc2)C1 the results were CCR6 antagonist 16, APJ antag 3, APJ agonist -3, EBI2 block 12 and CXCR6 block 0.
Screening CCOC(=O)C1=CCN(S(=O)(=O)c2ccccc2Cl)C1c1ccccc1 (stereo unspecified) returned EBI2 block -12 and CXCR6 block -2.
Screening O=C1Nc2ccc(Br)cc2C1=Nc1ccc(-c2nnc3n2CCCCC3)cc1 returned APJ antag 49*, APJ agonist -19 and APJ antag confirm 126*.
For CCOC(=O)C1=C(C)N=c2s/c(=C/c3cccc([N+](=O)[O-])c3O)c(=O)n2C1c1ccccc1 (stereo unspecified) the results were CCR6 antagonist 71*, APJ antag 50*, APJ agonist -9, EBI2 block 5, CXCR6 block 33 and APJ antag confirm 99*.
Cc1ccc(/C=C/C(=O)c2c(C)nc3ccccn23)cc1 was read as CCR6 antagonist -27, APJ antag 9, APJ agonist 1, EBI2 block 21 and CXCR6 block 1.
Screening Cc1nn(Cc2ccc(Cl)cc2)c(C)c1NC(=O)C1CC=CCC1C(=O)O (stereo unspecified) returned CCR6 antagonist 20, APJ antag 50*, APJ agonist -2, EBI2 block -9, CXCR6 block -1 and APJ antag confirm 33.
`CCCCCCCCCCCCCCCC(O)C(N)CO` (stereo unspecified) gave CCR6 antagonist 24, APJ antag 41*, APJ agonist -3, EBI2 block 3, CXCR6 block 9 and APJ antag confirm 47.
